Test results from ChEMBL document CHEMBL4706565, “Anti-glioma effects of 2-aminothiophene-3-carboxamide derivatives, ANO1 channel blockers” (Eur J Med Chem, 2020).
Calls of active or inactive are those of the source. The rule behind the calls is not given here.

Assays:
U-251 [1] = experiment: Inhibition of cell migration in human U251 cells at 10 uM incubated for 18 hrs by wound healing assay; type: functional
In short: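 U251 monolayer, 2.0×10^5 cells/well, plated overnight, then scratched and washed with PBS. Wound area imaged before and after incubation; migration ratio taken from migrated area. One-way ANOVA.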

U-251 [2] = experiment: Inhibition of colony formation in human U251 cells at 10 uM incubated for 14 days by crystal violet dye based assay; type: functional; conditions: U-251, 336 h, time 14 day
In short: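 Colonies stained 24 h with crystal violet in methanol/formaldehyde/PBS, washed, extracted with 10% acetic acid and read at A570 nm. Compared against DMSO control.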

[3] = molecular target: T1, Anoctamin-1 (Homo sapiens) (UniProt Q5XXA6); experiment: Inhibition of ANO1 in human U251 cells assessed as inhibition of channel current at 10 uM by patch clamp electrophysiology assay; type: cell-based; conditions: U-251
T1 sequence (whole entry): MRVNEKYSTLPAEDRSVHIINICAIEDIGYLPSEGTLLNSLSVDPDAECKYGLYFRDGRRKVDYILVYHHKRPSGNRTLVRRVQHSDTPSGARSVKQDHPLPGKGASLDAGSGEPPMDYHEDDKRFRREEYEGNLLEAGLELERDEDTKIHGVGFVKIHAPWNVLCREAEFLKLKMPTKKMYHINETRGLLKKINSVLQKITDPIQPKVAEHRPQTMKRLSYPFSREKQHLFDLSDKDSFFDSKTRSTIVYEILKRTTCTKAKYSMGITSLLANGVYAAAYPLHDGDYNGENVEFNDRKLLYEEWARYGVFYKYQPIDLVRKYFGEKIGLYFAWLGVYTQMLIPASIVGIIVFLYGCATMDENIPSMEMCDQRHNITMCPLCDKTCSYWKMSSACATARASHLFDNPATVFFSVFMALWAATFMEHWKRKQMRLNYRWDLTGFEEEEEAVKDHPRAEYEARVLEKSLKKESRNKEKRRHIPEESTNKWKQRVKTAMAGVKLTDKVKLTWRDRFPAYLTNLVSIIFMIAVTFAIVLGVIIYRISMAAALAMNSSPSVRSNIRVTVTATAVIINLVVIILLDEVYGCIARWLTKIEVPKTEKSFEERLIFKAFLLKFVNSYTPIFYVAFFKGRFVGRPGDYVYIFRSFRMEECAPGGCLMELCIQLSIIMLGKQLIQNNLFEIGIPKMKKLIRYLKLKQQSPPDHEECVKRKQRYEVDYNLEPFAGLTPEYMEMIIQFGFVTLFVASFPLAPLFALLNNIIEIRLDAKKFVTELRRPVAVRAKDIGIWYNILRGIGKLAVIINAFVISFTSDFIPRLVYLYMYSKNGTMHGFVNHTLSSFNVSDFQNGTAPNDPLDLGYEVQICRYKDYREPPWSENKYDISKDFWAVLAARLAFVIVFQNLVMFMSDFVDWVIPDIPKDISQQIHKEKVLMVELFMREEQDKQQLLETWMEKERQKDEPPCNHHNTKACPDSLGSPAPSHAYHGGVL
In short: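 Endogenous ANO1 currents recorded by whole-cell patch clamp in U251 cells, room temperature. 1 s ramps from +80 to -80 mV, holding potential -10 mV. CsCl-based pipette with Ca-EGTA-NMDG (pH 7.3) and NaCl-based bath (pH 7.3).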

U-251 [4] = experiment: Inhibition of cell migration in human U251 cells at 5 uM incubated for 18 hrs by wound healing assay; type: functional, cell-based
In short: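 U251 monolayer, 2.0×10^5 cells/well, plated overnight, then scratched and washed with PBS. Incubated 18 h in complete medium with compound (1, 5 or 10 μM). Wound area imaged before and after incubation; migration ratio taken from migrated area. One-way ANOVA.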

U-251 [5] = experiment: Inhibition of anchorage-independent colony formation in human U251 cells at 100 uM incubated for 14 days by crystal violet staining based soft agar colony formation assay; type: functional; conditions: U-251, 336 h, time 14 day
In short: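 Soft agar assay: 2.0×10^3 U251 cells in complete medium with 0.3% agar over a 0.6% bottom agar layer. Treated with compounds at 1-100 μM for 14 days, 37 °C, 5% CO2. Colonies stained with crystal violet for 24 h, whole wells photographed and colonies counted against DMSO control; n = 3.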

Anoctamin-1 = molecular target: T2, Anoctamin-1 (Mus musculus, UniProt Q8BHY3); experiment: (§1) Inhibition of GFP-fused mouse ANO1 channel expressed in HEK293A cells assessed as inhibition of ATP-induced channel current amplitude at membrane potential of +80 mV by patch clamp electrophysiology assay; type: cell-based, HEK293-A
T2 sequence (Q8BHY3 whole entry): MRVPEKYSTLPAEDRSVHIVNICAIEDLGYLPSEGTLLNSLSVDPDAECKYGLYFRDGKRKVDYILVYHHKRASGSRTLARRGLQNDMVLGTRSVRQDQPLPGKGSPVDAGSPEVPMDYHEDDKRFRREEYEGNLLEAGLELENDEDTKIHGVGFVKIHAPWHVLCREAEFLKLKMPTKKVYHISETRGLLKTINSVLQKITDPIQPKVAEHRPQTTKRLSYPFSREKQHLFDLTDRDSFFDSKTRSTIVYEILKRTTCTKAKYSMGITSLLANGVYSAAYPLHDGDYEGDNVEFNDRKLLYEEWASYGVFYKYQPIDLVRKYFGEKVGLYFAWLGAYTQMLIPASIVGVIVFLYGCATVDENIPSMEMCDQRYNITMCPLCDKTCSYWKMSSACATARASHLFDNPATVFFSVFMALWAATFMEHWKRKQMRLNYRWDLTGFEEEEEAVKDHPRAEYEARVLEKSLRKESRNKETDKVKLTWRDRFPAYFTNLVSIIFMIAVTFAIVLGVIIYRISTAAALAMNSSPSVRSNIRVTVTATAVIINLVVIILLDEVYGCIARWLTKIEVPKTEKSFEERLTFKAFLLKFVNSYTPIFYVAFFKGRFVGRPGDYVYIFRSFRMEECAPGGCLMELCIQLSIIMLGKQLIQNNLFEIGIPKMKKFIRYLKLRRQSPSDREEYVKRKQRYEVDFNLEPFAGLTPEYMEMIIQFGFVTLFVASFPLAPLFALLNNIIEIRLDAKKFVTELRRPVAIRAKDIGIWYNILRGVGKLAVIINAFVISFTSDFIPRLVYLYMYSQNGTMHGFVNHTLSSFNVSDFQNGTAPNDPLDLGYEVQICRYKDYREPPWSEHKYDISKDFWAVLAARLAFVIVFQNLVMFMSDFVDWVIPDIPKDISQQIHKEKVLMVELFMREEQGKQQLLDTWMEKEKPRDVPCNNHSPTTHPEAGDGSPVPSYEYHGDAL
In short: (§2)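 Whole-cell recording at room temperature in HEK293A cells transfected with GFP-mANO1, GFP-mANO2 or GFP-mTTYH1. 1 s ramps from +80 to -80 mV, holding potential -10 mV. For ANO1/ANO2: pipette CsCl 146 mM with Ca-EGTA-NMDG, pH 7.3; bath NaCl-based, pH 7.3. For TTYH1: Tris-aspartate pipette (pH 7.2) and Tris-HCl bath (pH 7.4), with […] and BaCl2 added to block K+ channels, and hypotonic (220 mOsm/kg) bath. Washout recordings assessed reversibility.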

[6] = molecular target: T3, Anoctamin-1 (Mus musculus) (UniProt Q8BHY3); experiment: as §1; type: cell-based; conditions: HEK293-A; in short: as §2
T3 sequence (whole entry): T2 sequence (Q8BHY3 whole entry)

inhibition [3] | IC50 (Anoctamin-1) | inhibition [6] | Compound | inhibition at 10 µM (U-251 [1]) | inhibition at 10 µM (U-251 [2]) | inhibition (U-251 [4]) | inhibition at 100 µM (U-251 [5]) | inhibition (U-251 [1])
40% | 2.56 µM | Dose-dependent effect | CC(C)(C)C(=O)Nc1sc2c(c1C(N)=O)CCC(C(C)(C)C)C2 (centres undefined) | 90% | 96.6% | Active | 95.7% | 
60% | 1.75 µM | Dose-dependent effect | NC(=O)c1c(NC(=S)NC(=O)c2ccc(Cl)cc2)sc2c1CCC2 |  | 96.4% | Active | 88% | Active
